{"source": "ChEMBL document CHEMBL4229489", "about": "“Synthesis and evaluation of camphor and cytisine-based cyanopyrrolidines as DPP-IV inhibitors for the treatment of type 2 diabetes mellitus” (Bioorg Med Chem, 2018)", "key": {"Dipeptidyl peptidase 4": {"target": "Dipeptidyl peptidase 4 (Homo sapiens, UniProt P27487)", "sequence (P27487 whole entry)": "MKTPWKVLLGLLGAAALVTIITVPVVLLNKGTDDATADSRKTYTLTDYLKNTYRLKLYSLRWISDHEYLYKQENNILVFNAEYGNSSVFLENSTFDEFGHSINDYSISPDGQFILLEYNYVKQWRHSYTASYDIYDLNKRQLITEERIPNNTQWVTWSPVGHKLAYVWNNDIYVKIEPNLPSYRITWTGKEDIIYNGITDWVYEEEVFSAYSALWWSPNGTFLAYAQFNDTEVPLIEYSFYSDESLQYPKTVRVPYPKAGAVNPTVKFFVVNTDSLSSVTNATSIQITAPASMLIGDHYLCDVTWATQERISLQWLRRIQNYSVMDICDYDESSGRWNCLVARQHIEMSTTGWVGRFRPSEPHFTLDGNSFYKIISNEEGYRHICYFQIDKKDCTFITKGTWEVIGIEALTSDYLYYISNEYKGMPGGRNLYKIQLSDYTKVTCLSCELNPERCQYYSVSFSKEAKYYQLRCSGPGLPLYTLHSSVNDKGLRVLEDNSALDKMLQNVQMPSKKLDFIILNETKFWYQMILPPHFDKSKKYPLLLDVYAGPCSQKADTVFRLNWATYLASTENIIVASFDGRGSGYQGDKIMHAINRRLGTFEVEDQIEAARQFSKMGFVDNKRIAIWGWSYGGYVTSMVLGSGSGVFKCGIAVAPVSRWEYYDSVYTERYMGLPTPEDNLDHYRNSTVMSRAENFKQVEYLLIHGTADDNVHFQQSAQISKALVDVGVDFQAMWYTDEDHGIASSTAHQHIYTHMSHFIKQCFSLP", "experiment": "Inhibition of recombinant human DPP4 using H-Gly-Pro-AMC as substrate measured after 10 mins"}, "Mus musculus": {"tested_on": "Mus musculus", "experiment": "Hypoglycemic activity in albino CD-1 mouse assessed as reduction in blood glucose level at 10 mg/kg, po pretreated for 0.5 hrs followed by glucose challenge and measured after 30 to 90 mins by OGTT", "type": "functional, organism-based", "outline": "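Male CD-1 albino mice, 25–35 g, randomized by weight into groups of 5, fasted 12 h. Compounds mixed with a few drops of Tween 80 or DMSO, dissolved in distilled water, given orally at 10 mg/kg 0.5 h before an oral glucose load (2.5 g/kg). Controls got vehicle only. Blood glucose read by glucometer at 0, 30, 60, 90 min. Mean ± SD, n = 5.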"}}, "note": "Calls of active or inactive are those of the source. The calls are words filed in the database; no cut-off is given here."}
{"compound": "N#C[C@@H]1CCCN1C(=O)CN1C[C@H]2C[C@H](C1)c1c(Cl)ccc(=O)n1C2", "values": [{"measurement": "IC50", "setting": "Dipeptidyl peptidase 4", "value": "Not Active"}, {"measurement": "Activity", "setting": "Mus musculus", "value": "inactive"}]}
{"compound": "N#C[C@@H]1CCCN1C(=O)CN1C[C@H]2C[C@H](C1)c1cccc(=O)n1C2", "values": [{"measurement": "IC50", "setting": "Dipeptidyl peptidase 4", "value": "Not Active"}, {"measurement": "Activity", "setting": "Mus musculus", "value": "inactive"}]}
{"compound": "N#C[C@@H]1CCCN1C(=O)CN1C[C@H]2C[C@H](C1)c1ccc([N+](=O)[O-])c(=O)n1C2", "values": [{"measurement": "IC50", "setting": "Dipeptidyl peptidase 4", "value": "Not Active"}, {"measurement": "Activity", "setting": "Mus musculus", "value": "inactive"}]}
{"compound": "CC1(C)[C@@H]2CC[C@@]1(C)[C@H](NCC(=O)N1CCC[C@H]1C#N)C2", "values": [{"measurement": "Activity", "setting": "Mus musculus", "value": "Active"}]}
{"compound": "CC1(C)[C@H]2CC[C@]1(C)[C@@H](O)[C@H]2NCC(=O)N1CCC[C@H]1C#N", "note": "(stereo in doubt)", "values": [{"measurement": "Activity", "setting": "Mus musculus", "value": "Active"}]}
{"compound": "N#C[C@@H]1CCCN1C(=O)CN1C[C@H]2C[C@H](C1)c1c(Cl)cc(Cl)c(=O)n1C2", "values": [{"measurement": "IC50", "setting": "Dipeptidyl peptidase 4", "value": "Not Active"}, {"measurement": "Activity", "setting": "Mus musculus", "value": "inactive"}]}
{"compound": "N#C[C@@H]1CCCN1C(=O)CN1C[C@H]2C[C@H](C1)c1c(Br)cc(Br)c(=O)n1C2", "values": [{"measurement": "IC50", "setting": "Dipeptidyl peptidase 4", "value": "Not Active"}, {"measurement": "Activity", "setting": "Mus musculus", "value": "inactive"}]}
{"compound": "N#C[C@@H]1CCCN1C(=O)CNC12CC3CC(CC(O)(C3)C1)C2", "values": [{"measurement": "Activity", "setting": "Mus musculus", "value": "Active"}]}
{"compound": "CC12CCC([C@H](NCC(=O)N3CCC[C@H]3C#N)C1=O)C2(C)C", "note": "(single isomer, unassigned)", "values": [{"measurement": "Activity", "setting": "Mus musculus", "value": "Active"}]}
{"compound": "CC1(C)[C@H]2CC[C@]1(C)[C@@H](NCC(=O)N1CCC[C@H]1C#N)C2", "values": [{"measurement": "Activity", "setting": "Mus musculus", "value": "Active"}]}
